Measured values from ChEMBL document CHEMBL1250544, “Diversity-oriented synthesis of cyclic acyldepsipeptides leads to the discovery of a potent antibacterial agent” (2010).
≈ marks a conversion by molar mass, not a printed value.

Legend:
Staphylococcus aureus [1] = assay: Antimicrobial activity against methicillin-resistant Staphylococcus aureus from blood after 24 hrs by broth microdilution assay; type: functional
Summary of the method: (§1)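 CLSI broth microdilution in duplicate on clinical isolates from Veterans Affairs Medical Center patients. Compounds were dissolved in DMSO and serially diluted twofold in cation-adjusted Mueller–Hinton broth (25 µg/mL Ca, 12.5 µg/mL Mg). Inoculum was verified by colony counts on tryptic soy agar. MIC is the lowest concentration visually inhibiting >99%.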

Staphylococcus aureus [2] = assay: Antimicrobial activity against methicillin-susceptible Staphylococcus aureus ATCC 3556 after 24 hrs by broth microdilution assay; type: functional
Summary of the method: (§2)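 CLSI broth microdilution run in duplicate. Compounds were dissolved in DMSO and serially diluted twofold in cation-adjusted Mueller–Hinton broth (25 µg/mL calcium, 12.5 µg/mL magnesium). Inoculum was verified by colony counts on tryptic soy agar. MIC was the lowest concentration visually inhibiting >99% of colonies.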

Enterococcus faecalis [3] = assay: Antimicrobial activity against Enterococcus faecalis ATCC 29212 after 24 hrs by broth microdilution assay; type: functional; conditions: ATCC 29212, 24 h; summary of the method: as §2
Enterococcus faecalis [4] = assay: Antimicrobial activity against Enterococcus faecalis clinical isolate obtained from rectal swab after 24 hrs by broth microdilution assay; type: functional; summary of the method: as §2
Enterococcus faecium = assay: Antimicrobial activity against vancomycin-resistant Enterococcus faecium clinical isolate obtained from tissue after 24 hrs by broth microdilution assay; type: functional; summary of the method: as §1
Enterococcus faecalis [5] = assay: Antimicrobial activity against vancomycin-resistant Enterococcus faecalis clinical isolate obtained from rectal swab after 24 hrs by broth microdilution assay
[6] = Staphylococcus aureus, 24 h, read-out: MBC
[7] = Staphylococcus aureus, ATCC 3556, 24 h, read-out: MIC

CCCC/C=C/C(=O)N[C@@H](Cc1cccc(F)c1)C(=O)N[C@@H]1COC(=O)[C@@H]2CCCN2C(=O)[C@H](C)NC(=O)C2(CCCC2)N(C)C(=O)[C@@H]2CCCN2C1=O
MBC (Staphylococcus aureus [1]; [6]): > 312 µg/mL

CCCC/C=C/C(=O)N[C@@H](Cc1cccc(F)c1)C(=O)N[C@@H]1COC(=O)[C@@H]2CCCN2C(=O)[C@H](C)NC(=O)[C@H]2CCCCN2C(=O)[C@@H]2CCCN2C1=O
MIC (Staphylococcus aureus [2]; [7]): > 312 µg/mL | MBC (Staphylococcus aureus [1]; [6]): > 312 µg/mL

CCCC/C=C/C(=O)N[C@@H](Cc1cccc(F)c1)C(=O)N[C@@H]1COC(=O)[C@@H]2CCCN2C(=O)[C@H](C)NC(=O)[C@@H]2CCCCN2C(=O)[C@@H]2CCCN2C1=O
MIC (Staphylococcus aureus [2]): 1.25 µg/mL (≈ 1.69 µM) | MIC (Staphylococcus aureus [2]; [7]): 1.25 µg/mL (≈ 1.69 µM) | MBC (Staphylococcus aureus [1]): 1.25 µg/mL (≈ 1.69 µM) | MBC (Staphylococcus aureus [1]; [6]): 1.25 µg/mL (≈ 1.69 µM) | MBC (Enterococcus faecalis [3]): 1.25 µg/mL (≈ 1.69 µM) | MIC (Enterococcus faecalis [3]): 0.16 µg/mL (≈ 0.217 µM) | MBC (Enterococcus faecalis [4]): 0.04 µg/mL (≈ 0.0541 µM) | MIC (Enterococcus faecalis [4]): 0.04 µg/mL (≈ 0.0541 µM) | MBC (Enterococcus faecium): 0.08 µg/mL (≈ 0.108 µM) | MIC (Enterococcus faecium): 0.08 µg/mL (≈ 0.108 µM) | MBC (Enterococcus faecalis [5]): 0.04 µg/mL (≈ 0.0541 µM) | MIC (Enterococcus faecalis [5]): 0.04 µg/mL (≈ 0.0541 µM)

CCCC/C=C/C(=O)N[C@@H](Cc1cccc(F)c1)C(=O)N[C@@H]1COC(=O)[C@@H]2CCCN2C(=O)[C@H](C)NC(=O)[C@H]2CC(C)CCN2C(=O)[C@@H]2CCCN2C1=O (some centres undefined)
MIC (Staphylococcus aureus [2]; [7]): > 156 µg/mL

CCCC/C=C/C(=O)N[C@@H](Cc1cccc(F)c1)C(=O)N[C@@H]1COC(=O)[C@@H]2CCCN2C(=O)[C@H](C)NC(=O)C2(CCCCC2)N(C)C(=O)[C@@H]2CCCN2C1=O
MBC (Staphylococcus aureus [1]; [6]): > 312 µg/mL

CCCC/C=C/C(=O)N[C@@H](Cc1cccc(F)c1)C(=O)N[C@@H]1COC(=O)[C@@H]2CCCN2C(=O)[C@H](C)NC(=O)[C@@H]2CC(C)CCN2C(=O)[C@@H]2CCCN2C1=O (some centres undefined)
MIC (Staphylococcus aureus [2]; [7]): 0.6 µg/mL (≈ 0.797 µM) | MBC (Enterococcus faecalis [3]): 0.08 µg/mL (≈ 0.106 µM) | MIC (Enterococcus faecalis [3]): 0.04 µg/mL (≈ 0.0531 µM) | MBC (Enterococcus faecalis [4]): 0.04 µg/mL (≈ 0.0531 µM) | MIC (Enterococcus faecalis [4]): 0.02 µg/mL (≈ 0.0266 µM) | MBC (Enterococcus faecium): 0.08 µg/mL (≈ 0.106 µM) | MIC (Enterococcus faecium): 0.04 µg/mL (≈ 0.0531 µM) | MBC (Enterococcus faecalis [5]): 0.04 µg/mL (≈ 0.0531 µM) | MIC (Enterococcus faecalis [5]): 0.04 µg/mL (≈ 0.0531 µM)

CCCC/C=C/C(=O)N[C@@H](Cc1cccc(F)c1)C(=O)N[C@@H]1COC(=O)[C@@H]2CCCN2C(=O)[C@H](C)NC(=O)C2(CCC2)N(C)C(=O)[C@@H]2CCCN2C1=O
MIC (Staphylococcus aureus [2]): >312 µg/mL | MIC (Staphylococcus aureus [2]; [7]): 312 µg/mL (≈ 422 µM) | MBC (Staphylococcus aureus [1]; [6]): > 312 µg/mL
